Calls of active or inactive are those of the source. The rule behind the calls is not given here.
Assays:
MDA-MB-231 [1] = test: Cell cycle arrest in human MDA-MB-231 cells assessed as accumulation of cells with 4N/8N DNA content after 24 hrs by propidium iodide staining based flow cytometry; assay type: functional
Method in brief: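 MDA-MB-231 cells exposed to test compound at indicated doses, MLN8237, or 0.1% DMSO control for 24 h; cell-cycle distribution, including G2/M and 4N/8N populations, read by flow cytometry.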

[2] = target: T1, Aurora kinase A (Homo sapiens) (UniProt O14965); test: Inhibition of Aurora A phosphorylation at Thr288 residue in human 293T cells at 1 to 2 uM after 24 hrs by western blot analysis; assay type: cell-based
T1 sequence (whole entry): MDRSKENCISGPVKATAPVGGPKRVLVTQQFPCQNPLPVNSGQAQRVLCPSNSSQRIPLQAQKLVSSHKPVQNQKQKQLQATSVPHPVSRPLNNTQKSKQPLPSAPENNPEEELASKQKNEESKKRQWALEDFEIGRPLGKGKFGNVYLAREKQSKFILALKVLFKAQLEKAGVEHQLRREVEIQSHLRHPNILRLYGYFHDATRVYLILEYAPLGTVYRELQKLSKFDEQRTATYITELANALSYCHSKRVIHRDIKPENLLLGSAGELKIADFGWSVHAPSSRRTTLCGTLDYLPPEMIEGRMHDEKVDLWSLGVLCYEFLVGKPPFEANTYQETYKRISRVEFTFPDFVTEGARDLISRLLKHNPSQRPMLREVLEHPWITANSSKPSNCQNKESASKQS
Method in brief: (§1)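 293T cells treated 24 h with increasing doses or 0.1% DMSO control; lysates probed by Western blot for p-Aurora A (Thr288) and p-histone H3 (Ser10), with GAPDH as loading control.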

Aurora kinase A = target: T2, Aurora kinase A (Homo sapiens, UniProt O14965); test: Inhibition of Aurora A (unknown origin) using FAM-labelled peptide as substrate pretreated for 10 mins followed by substrate addition and measured after 60 mins by fluorescence assay
T2 sequence (O14965 whole entry): T1 sequence (whole entry)
Method in brief: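 Kinase IC50 values are the mean of at least two independent experiments; selectivity is the Aurora A/B ratio of these IC50s.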

MDA-MB-231 [3] = test: Induction of morphological changes in human MDA-MB-231 cells assessed as monopolar/multipolar spindle formation at 1 uM by DAPI staining based microscopic analysis; assay type: functional, cell-based
Method in brief: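 MDA-MB-231 cells incubated 24 h with 1 µM compound or 0.1% DMSO; immunofluorescence imaging of centrosomes, spindles and nuclei at ×1000 to score spindle polarity and chromosome alignment at the metaphase plate.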

K562 = test: Antiproliferative activity against human K562 cells after 48 hrs by CCK8 assay; assay type: functional, cell-based; settings: Homo sapiens, K562, 48 h; read-out: IC50
MDA-MB-231 [4] = test: Antitumor activity against human MDA-MB-231 cells xenografted in BALB/c athymic nude mouse assessed as tumor weight at 30 mg/kg, ig administered every 2 days for 18 days (reference value: 1.7 +/- 0.84 g); assay type: functional
Method in brief: (§2)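 Nude mice with established MDA-MB-231 xenografts dosed intragastrically every 2 days for 18 days; vehicle control group; n=4 per group. Tumor volume estimated over time and compared by two-way repeated-measures ANOVA; dissected tumors weighed at end. Data as mean ±SD.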

MDA-MB-231 [5] = test: Antitumor activity against human MDA-MB-231 cells xenografted in BALB/c athymic nude mouse assessed as reduction in tumor size at 30 mg/kg, ig administered every 2 days for 18 days; assay type: functional, organism-based; method in brief: as §2
MOLT-4 = test: Antiproliferative activity against human MOLT4 cells after 48 hrs by CCK8 assay; assay type: functional, cell-based; settings: Homo sapiens, MOLT-4, 48 h; read-out: IC50
Mus musculus [6] = test: Toxicity in BALB/c athymic nude mouse xenografted with human MDA-MB-231 cells assessed as effect on WBC level at 30 mg/kg, ig administered every 2 days for 18 days measured post last dose; assay type: organism-based; settings: in vivo, po
Method in brief: (§3)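 After the 18-day intragastric course (every 2 days), blood cell counts taken from untreated, vehicle and dosed mice; groups compared by unpaired two-tailed t-test; mean ±SD, n=4.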

Mus musculus [7] = test: Toxicity in BALB/c athymic nude mouse xenografted with human MDA-MB-231 cells assessed as effect on MCHC level at 30 mg/kg, ig administered every 2 days for 18 days measured post last dose; assay type: organism-based; settings: in vivo, po; method in brief: as §3
[8] = target: T1, Aurora kinase A (Homo sapiens); test: Inhibition of Aurora A phosphorylation at Thr288 residue in human 293T cells at 1 uM after 24 hrs by western blot analysis; assay type: cell-based; method in brief: as §1
Mus musculus [9] = test: Toxicity in BALB/c athymic nude mouse xenografted with human MDA-MB-231 cells assessed as effect on MCV level at 30 mg/kg, ig administered every 2 days for 18 days measured post last dose; assay type: organism-based; settings: in vivo, po; method in brief: as §3
Mus musculus [10] = test: Toxicity in BALB/c athymic nude mouse xenografted with human MDA-MB-231 cells assessed as effect on MCH level at 30 mg/kg, ig administered every 2 days for 18 days measured post last dose; assay type: organism-based; settings: in vivo, po; method in brief: as §3
Mus musculus [11] = test: Toxicity in BALB/c athymic nude mouse xenografted with human MDA-MB-231 cells assessed as effect on PLT level at 30 mg/kg, ig administered every 2 days for 18 days measured post last dose; assay type: organism-based; settings: in vivo, po; method in brief: as §3
Mus musculus [12] = test: Toxicity in BALB/c athymic nude mouse xenografted with human MDA-MB-231 cells assessed as effect on lung weight at 30 mg/kg, ig administered every 2 days for 18 days measured post last dose; assay type: organism-based; settings: in vivo, po
Method in brief: (§4)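 Xenograft-bearing nude mice dosed intragastrically every 2 days for 18 days; body weight tracked throughout. After treatment ended, liver, lung, kidney and spleen weighed in untreated, vehicle and dosed groups; unpaired two-tailed t-test; mean ±SD, n=4.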

MDA-MB-231 [13] = test: Inhibition of colony formation in human MDA-MB-231 cells assessed as reduction in number of colonies at 3 uM after 7 days by crystal violet staining based assay; assay type: functional, cell-based
Method in brief: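 Colony formation of MDA-MB-231 cells grown 7 days with 3 µM compound or 0.1% DMSO; colony numbers counted and compared against control.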

Mus musculus [14] = test: Toxicity in BALB/c athymic nude mouse xenografted with human MDA-MB-231 cells assessed as effect on liver weight at 30 mg/kg, ig administered every 2 days for 18 days measured post last dose; assay type: organism-based; settings: in vivo, po; method in brief: as §4
SK-BR-3 = test: Antiproliferative activity against human SKBR3 cells after 48 hrs by CCK8 assay; assay type: functional, cell-based; settings: Homo sapiens, SK-BR-3, 48 h; read-out: IC50
Mus musculus [15] = test: Toxicity in BALB/c athymic nude mouse xenografted with human MDA-MB-231 cells assessed as effect on RDW-SD level at 30 mg/kg, ig administered every 2 days for 18 days measured post last dose; assay type: organism-based; settings: in vivo, po; method in brief: as §3
MCF7 = test: Antiproliferative activity against human MCF7 cells after 48 hrs by CCK8 assay; assay type: functional, cell-based; settings: Homo sapiens, MCF7, 48 h; read-out: IC50
Mus musculus [16] = test: Toxicity in BALB/c athymic nude mouse xenografted with human MDA-MB-231 cells assessed as body weight loss at 30 mg/kg, ig administered every 2 days for 18 days measured during compound dosing; assay type: organism-based; settings: in vivo, po; method in brief: as §4
Mus musculus [17] = test: Toxicity in BALB/c athymic nude mouse xenografted with human MDA-MB-231 cells assessed as effect on HCT level at 30 mg/kg, ig administered every 2 days for 18 days measured post last dose; assay type: organism-based; settings: in vivo, po; method in brief: as §3
Aurora kinase B = Aurora kinase B (Homo sapiens, UniProt Q96GD4); test: Inhibition of Aurora B in human 293T cells assessed as reduction in histone H3 phosphorylation at Ser10 residue at 1 to 2 uM after 24 hrs by Western blot analysis; assay type: cell-based; method in brief: as §1
Sequence of Aurora kinase B (Q96GD4 whole entry): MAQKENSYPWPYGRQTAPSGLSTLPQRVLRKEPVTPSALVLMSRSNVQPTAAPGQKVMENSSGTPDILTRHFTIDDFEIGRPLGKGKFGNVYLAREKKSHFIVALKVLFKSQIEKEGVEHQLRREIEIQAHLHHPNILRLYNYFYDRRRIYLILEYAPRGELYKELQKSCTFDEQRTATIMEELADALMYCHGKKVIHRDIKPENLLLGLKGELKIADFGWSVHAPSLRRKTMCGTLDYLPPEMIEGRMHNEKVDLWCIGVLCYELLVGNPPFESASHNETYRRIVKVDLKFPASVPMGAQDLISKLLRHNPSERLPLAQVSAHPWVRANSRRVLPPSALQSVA

`CCOC(=O)C1CCN(c2ccc3c(Nc4cc(C)[nH]n4)nc(-c4ccccc4)nc3c2)CC1` was tested, and the Activity (MDA-MB-231 [1]) was “Dose-dependent effect”, the inhibition [2] was “Active” and the IC50 (Aurora kinase A) was 38 nM. For the same compound, the Activity (MDA-MB-231 [3]) was “Active”, the IC50 (K562) was 1090 nM and the Activity (MDA-MB-231 [4]) was 0.85 g. For the same compound, the Activity (MDA-MB-231 [5]) was “Active”, the IC50 (MOLT-4) was 821 nM and the Activity (Mus musculus [6]) was “Non-Toxic”. For the same compound, the Activity (Mus musculus [7]) was “Non-Toxic”, the inhibition [8] was “Active” and the Activity (Mus musculus [9]) was “Non-Toxic”. For the same compound, the Activity (Mus musculus [10]) was “Non-Toxic”, the Activity (Mus musculus [11]) was “Non-Toxic” and the Activity (Mus musculus [12]) was “Non-Toxic”. The Activity (MDA-MB-231 [13]) was “Active”, the Activity (Mus musculus [14]) was “Non-Toxic” and the IC50 (SK-BR-3) was 2400 nM. The Activity (Mus musculus [15]) was “Non-Toxic”, the IC50 (MCF7) was 2230 nM and the Activity (Mus musculus [16]) was “Non-Toxic”. For the same compound, the Activity (Mus musculus [17]) was “Non-Toxic” and the “inhibition (INH)” value (Aurora kinase B) was “Not Active”.
